In data set [1] the test system is Mast/stem cell growth factor receptor Kit (Homo sapiens), P10721 [T670I]. Conditions: 1 uM.
The test system of data set [2] is Mast/stem cell growth factor receptor Kit (Homo sapiens), P10721 [V654A]. The data set is described as follows: Inhibition of TEL-fused cKIT V654A mutant (unknown origin) expressed in mouse BA/F3 cells assessed as cell growth inhibition after 72 hrs by cell titer-glo assay. In kind it is cell-based. The method in brief:
(§1)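 Cells seeded at 3000 per well and exposed to serial compound dilutions for 72 h. Viability read by CellTiter-Glo luminescence and normalised to DMSO controls; mean of three independent measurements. BaF3 lines kept IL-3-free in RPMI 1640/10% FBS after retroviral transduction and puromycin selection. GIST lines grown in DMEM/10% FBS.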
(Cellular ATP, detected with luciferase, serves as a proxy for viable cell number.)

Data set [3] deals with Mast/stem cell growth factor receptor Kit (Homo sapiens), P10721 [T670I]. Conditions: 1 uM. This is another data set of the same source.
Data set [4] shares this test system. The data set is described as follows: Inhibition of TEL-fused cKIT T670I mutant (unknown origin) expressed in mouse BA/F3 cells assessed as cell growth inhibition after 72 hrs by cell titer-glo assay. In kind it is cell-based. The method in brief: as §1
For data set [5] the test system is unchanged. Conditions: 1 uM. The source holds these as a separate data set.
Data set [6] shares this test system. The data set is described as follows: Inhibition of […] cKIT T670I mutant in human GIST-5R cells assessed as cell growth inhibition after 72 hrs by cell titer-glo assay. In kind it is cell-based.
The test system is the same in data set [7]. Conditions: 1 uM. This is another data set of the same source.
Data set [8] in a line: Cytotoxicity mouse BA/F3 cells assessed as cell growth inhibition after 72 hrs by cell titer-glo assay. In kind it is cell-based, BaF3. The gist of the method: as §1
For data set [9], the system named is Mast/stem cell growth factor receptor Kit (Homo sapiens), P10721 [T670I]. Conditions: 1 uM. The source holds these as a separate data set.
The subject of data set [10] is Mast/stem cell growth factor receptor Kit (Homo sapiens), P10721 [D816V]. The data set is described as follows: Inhibition of TEL-fused cKIT D816V mutant (unknown origin) expressed in mouse BA/F3 cells assessed as cell growth inhibition after 72 hrs by cell titer-glo assay. In kind it is cell-based. The gist of the method: as §1
For data set [11], the system named is Mast/stem cell growth factor receptor Kit (Homo sapiens), P10721 [V559D,V654A]. The data set is described as follows: Inhibition of TEL-fused cKIT V559D/V654A double mutant (unknown origin) expressed in mouse BA/F3 cells assessed as cell growth inhibition after 72 hrs by cell titer-glo assay. In kind it is cell-based. The gist of the method: as §1
Chain of Mast/stem cell growth factor receptor Kit (Homo sapiens), P10721 [V559D,V654A] (P10721 whole entry V559D/V654A, the tested form may be a part): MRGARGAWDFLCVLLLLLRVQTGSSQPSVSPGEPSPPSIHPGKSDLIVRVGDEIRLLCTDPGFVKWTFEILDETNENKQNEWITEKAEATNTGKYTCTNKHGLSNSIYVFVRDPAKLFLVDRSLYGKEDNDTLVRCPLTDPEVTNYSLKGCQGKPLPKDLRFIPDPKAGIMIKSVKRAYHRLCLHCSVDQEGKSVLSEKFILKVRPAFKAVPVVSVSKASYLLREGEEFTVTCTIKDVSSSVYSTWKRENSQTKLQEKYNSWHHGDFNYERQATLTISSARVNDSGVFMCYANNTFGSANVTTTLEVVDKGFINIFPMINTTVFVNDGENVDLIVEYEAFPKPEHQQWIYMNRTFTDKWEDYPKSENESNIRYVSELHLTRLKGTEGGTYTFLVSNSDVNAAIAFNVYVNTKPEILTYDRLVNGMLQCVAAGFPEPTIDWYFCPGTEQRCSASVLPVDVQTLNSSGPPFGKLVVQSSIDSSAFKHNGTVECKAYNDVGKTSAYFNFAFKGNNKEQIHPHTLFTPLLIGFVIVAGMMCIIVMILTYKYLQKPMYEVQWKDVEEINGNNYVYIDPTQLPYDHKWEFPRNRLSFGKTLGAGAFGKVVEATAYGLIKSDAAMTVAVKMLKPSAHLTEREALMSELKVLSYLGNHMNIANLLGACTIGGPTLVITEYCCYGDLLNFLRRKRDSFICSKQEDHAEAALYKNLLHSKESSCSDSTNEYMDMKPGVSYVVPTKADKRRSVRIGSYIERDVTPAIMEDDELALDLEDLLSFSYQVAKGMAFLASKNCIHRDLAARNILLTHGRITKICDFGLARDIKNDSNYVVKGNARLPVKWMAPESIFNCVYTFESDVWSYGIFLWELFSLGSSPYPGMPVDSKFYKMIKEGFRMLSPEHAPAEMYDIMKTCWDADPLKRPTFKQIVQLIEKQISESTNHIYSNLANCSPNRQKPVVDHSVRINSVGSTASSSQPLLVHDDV
Data set [12] deals with Mast/stem cell growth factor receptor Kit (Homo sapiens), P10721 [N822K]. Briefly: Inhibition of TEL-fused cKIT N822K mutant (unknown origin) expressed in mouse BA/F3 cells assessed as cell growth inhibition after 72 hrs by cell titer-glo assay. In kind it is cell-based. The method in brief:
as §1

In data set [13] the test system is Mast/stem cell growth factor receptor Kit (Homo sapiens), P10721 [T670I]. Conditions: 1 uM. This is another data set of the same source.
For a further data set, the species on record is Homo sapiens. Briefly: Inhibition of TEL-fused cKIT L567P mutant (unknown origin) expressed in mouse BA/F3 cells assessed as cell growth inhibition after 72 hrs by cell titer-glo assay. In kind it is cell-based. The method in brief:
as §1

Calls of active or inactive are those of the source. The rule behind the calls is not given here.

The values that follow come from ChEMBL document CHEMBL4428071 (J Med Chem, 2016).

Broadly, the GI50 is the concentration that inhibits growth by half.

Chain of Mast/stem cell growth factor receptor Kit (Homo sapiens), P10721 [T670I] (P10721 whole entry T670I, the tested form may be a part): as the sequence (P10721 whole entry V559D/V654A, the tested form may be a part) above, with D559V, A654V, T670I counted along it
Chain of Mast/stem cell growth factor receptor Kit (Homo sapiens), P10721 [D816V] (P10721 whole entry D816V, the tested form may be a part): as the sequence (P10721 whole entry V559D/V654A, the tested form may be a part) above, with D559V, A654V, D816V counted along it
Chain of Mast/stem cell growth factor receptor Kit (Homo sapiens), P10721 [V654A] (P10721 whole entry V654A, the tested form may be a part): as the sequence (P10721 whole entry V559D/V654A, the tested form may be a part) above, with D559V counted along it
Chain of Mast/stem cell growth factor receptor Kit (Homo sapiens), P10721 [N822K] (P10721 whole entry N822K, the tested form may be a part): as the sequence (P10721 whole entry V559D/V654A, the tested form may be a part) above, with D559V, A654V, N822K counted along it

For `Cc1ccc(NC(=O)c2ccc(CN3CCN(C)CC3)cc2)cc1Nc1nccc(-c2cccnc2)n1` [IMATINIB], the inhibition entry in data set [1], in [3], in [5], in data set [7], in data set [9] and in data set [13] was “inactive” each time. The GI50 in data set [2] is 700 nM; in data set [4], 9600 nM; in [6], 8300 nM; in data set [10], over 10000 nM; in data set [11], 700 nM; in data set [12], 360 nM. In addition, the GI50 in the data set listed under Homo sapiens is 10 nM. Moreover, the GI50 at 72 h in data set [8] is over 10000 nM.
